Experimental data: ChEMBL document CHEMBL3425511 (J Med Chem, 2015)
pIC50: −log10 of the molar value. Each block holds one compound with its values, some of them ahead of it. Activity calls are given as the source filed them.

Columns and labels:
[1] = biological target: T1, Transient receptor potential cation channel subfamily V member 1 (Homo sapiens, UniProt Q8NER1); assay: Antagonist activity at recombinant human TRPV1 expressed in HEK293 cells assessed as inhibition of capsaicin-induced Ca2+ influx at 1 uM preincubated for 5 mins followed by capsaicin challenge relative to control; type: cell-based
T1 sequence (Q8NER1 whole entry): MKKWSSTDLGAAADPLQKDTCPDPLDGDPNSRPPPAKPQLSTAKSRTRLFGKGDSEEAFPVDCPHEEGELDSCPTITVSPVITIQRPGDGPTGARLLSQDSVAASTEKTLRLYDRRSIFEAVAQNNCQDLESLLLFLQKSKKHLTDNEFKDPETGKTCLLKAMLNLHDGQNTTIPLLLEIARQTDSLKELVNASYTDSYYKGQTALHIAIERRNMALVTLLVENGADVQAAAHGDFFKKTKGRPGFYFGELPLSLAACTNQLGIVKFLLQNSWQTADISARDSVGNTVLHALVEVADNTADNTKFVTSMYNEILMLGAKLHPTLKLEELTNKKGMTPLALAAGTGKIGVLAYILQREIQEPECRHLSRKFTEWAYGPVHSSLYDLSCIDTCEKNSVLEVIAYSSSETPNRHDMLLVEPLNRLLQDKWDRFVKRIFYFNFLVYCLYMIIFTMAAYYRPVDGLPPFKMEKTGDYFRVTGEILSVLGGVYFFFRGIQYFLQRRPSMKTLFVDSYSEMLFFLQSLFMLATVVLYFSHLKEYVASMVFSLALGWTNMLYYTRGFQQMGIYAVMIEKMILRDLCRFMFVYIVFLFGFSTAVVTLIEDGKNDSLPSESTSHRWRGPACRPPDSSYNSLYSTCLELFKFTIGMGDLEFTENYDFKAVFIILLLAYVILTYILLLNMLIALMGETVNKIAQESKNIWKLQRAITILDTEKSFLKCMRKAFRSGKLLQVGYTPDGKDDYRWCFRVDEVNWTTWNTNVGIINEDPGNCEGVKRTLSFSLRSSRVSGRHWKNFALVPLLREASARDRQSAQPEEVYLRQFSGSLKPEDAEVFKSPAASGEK
Procedure, shortened: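 HEK293 cells stably expressing human TRPV1, loaded with Calcium 3 dye 35 min at 37 °C, then 25 min at room temperature. Compound added and Ca²⁺ read 5 min (FLIPR or FDSS) before capsaicin at ~EC80 (typically 0.020−0.030 μM final). Response normalised to 90 or 100 μM capsaicin (100%) and 0.6 pM (0%).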

[2] = biological target: T1, Transient receptor potential cation channel subfamily V member 1; assay: Antagonist activity at recombinant human TRPV1 expressed in HEK293 cells assessed as inhibition of capsaicin-induced Ca2+ influx preincubated for 5 mins followed by capsaicin challenge; type: cell-based
[3] = tested on: Rattus norvegicus; assay: Reversal of complete freund's adjuvant-induced thermal hypersensitivity in po dosed Sprague-Dawley rat measured after 30 to 180 mins; type: functional, organism-based
Procedure, shortened: (§1)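 Male Sprague−Dawley rats (195−350 g), intraplantar CFA (100 μL, 1:1 CFA:saline) with testing 24 h later, or carrageenan-λ (200 μL, 10 mg/mL) with testing 3 h later. Radiant heat withdrawal latency, 10−15 s baseline, 20 s cutoff; rats with ≥25% latency drop kept. Oral dosing at 2.5 mL/kg. Percent reversal = (treatment − post)/(pre − post) × 100, scored blind.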

[4] = (§2) Metabolic stability in rat liver microsomes assessed as compound remaining after 10 mins; type: ADME; conditions: liver microsomes, read-out: Stability
Procedure, shortened: (§3)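 Compound incubated 10 min with liver microsomes of the stated species; amount of parent remaining reported as percent.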

[5] = (§4) Metabolic stability in human liver microsomes assessed as compound remaining after 10 mins; type: ADME; conditions: liver microsomes, read-out: Stability; procedure, shortened: as §3
[6] = tested on: Liver microsome; assay: as §2; type: ADME; conditions: microsomes, 10 min; procedure, shortened: as §3
[7] = tested on: Rattus norvegicus; assay: Reversal of complete freund's adjuvant-induced thermal hypersensitivity in po dosed Sprague-Dawley rat measured at 3 hrs; type: functional; procedure, shortened: as §1
[8] = tested on: Liver microsome; assay: as §4; type: ADME; conditions: microsomes, 10 min; procedure, shortened: as §3
[9] = Oral bioavailability in rat at 10 mg/kg; type: ADME, organism-based; conditions: in vivo
Procedure, shortened: (§5)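 Oral dosing at 10 mg/kg as a solution of the sodium salt in 20% HPβCD, n = 4 animals per group.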

[10] = tested on: Rattus norvegicus; assay: Reversal of complete freund's adjuvant-induced thermal hypersensitivity in po dosed Sprague-Dawley rat measured at 30 mins; type: functional; procedure, shortened: as §1
[11] = tested on: Rattus norvegicus; assay: Reversal of complete freund's adjuvant-induced thermal hypersensitivity in po dosed Sprague-Dawley rat measured at 100 mins; type: functional; procedure, shortened: as §1
[12] = tested on: Rattus norvegicus; assay: Reversal of complete freund's adjuvant-induced thermal hypersensitivity in po dosed Sprague-Dawley rat assessed as plasma concentration required to reach ED80 measured at 100 mins; type: functional
Procedure, shortened: (§6)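 Rats dosed orally 100 min before radiant-heat testing. For CFA, plasma taken right after behavioural testing; for carrageenan, taken from a separate group dosed identically. Blood collected on lithium heparin and centrifuged, plasma stored at −80 °C. Plasma levels matching ED50 and ED80 (EC50/EC80) computed from the dose−response data.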

[13] = tested on: Rattus norvegicus; assay: Reversal of complete freund's adjuvant-induced thermal hypersensitivity in po dosed Sprague-Dawley rat assessed as plasma concentration required to reach ED50 measured at 100 mins; type: functional; procedure, shortened: as §6
[14] = tested on: Rattus norvegicus; assay: Reversal of complete freund's adjuvant-induced thermal hypersensitivity in Sprague-Dawley rat at 30 mg/kg, po measured after 30 to 180 mins; type: functional, organism-based; set-up: dose 30 mg/kg
[15] = Half life in rat at 10 mg/kg, po; type: ADME, organism-based; set-up: dose 10 mg/kg, route oral; conditions: in vivo; procedure, shortened: as §5
[16] = tested on: Rattus norvegicus; assay: Reversal of complete freund's adjuvant-induced thermal hypersensitivity in po dosed Sprague-Dawley rat after 60 mins; type: functional; procedure, shortened: as §1
[17] = Clearance in rat at 2 mg/kg, iv; type: ADME, organism-based; set-up: dose 2 mg/kg, route intravenous; conditions: in vivo
Procedure, shortened: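 Intravenous dosing at 2 mg/kg as a solution of the sodium salt in 20% HPβCD, n = 4 animals per group.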

[18] = organism: Rattus norvegicus; assay: Drug level in rat treated with (trans)-1-(2-{2-[2-(4-Trifluoromethyl-phenyl)-vinyl]-1H-benzoimidazol-5-yl}-phenyl)-ethanol; type: ADME, organism-based; conditions: in vivo
[19] = tested on: Rattus norvegicus; assay: Reversal of complete freund's adjuvant-induced thermal hypersensitivity in Sprague-Dawley rat at 10 mg/kg, po measured after 30 to 180 mins; type: functional, organism-based; set-up: dose 10 mg/kg
[20] = organism: Rattus norvegicus; assay: Drug metabolism in rat assessed as formation of (trans)-1-(2-{2-[2-(4-Trifluoromethyl-phenyl)-vinyl]-1H-benzoimidazol-5-yl}-phenyl)-ethanone; type: ADME, organism-based; conditions: in vivo

- inhibition [1]: 6%
Structure (SMILES): CC(C)(C)c1ccc(CCCc2nc3cc(-c4ccccc4O)ccc3[nH]2)cc1

- pIC50 [2]: 7.72
Structure (SMILES): CC(C)(O)c1ccccc1-c1ccc2[nH]c(/C=C/c3ccc(S(=O)(=O)C(F)(F)F)cc3)nc2c1
- Activity [3]: inactive

- inhibition [1]: 10%
Structure (SMILES): CC(=O)Nc1ccc(-c2ccc3[nH]c(/C=C/c4ccc(C(C)(C)C)cc4)nc3c2)cc1

- remaining at 10 min [4]: 29%
- remaining at 10 min [5]: 9%
Structure (SMILES): CC(C)(C)c1ccc(/C=C/c2nc3cc(-c4ccccc4NS(C)(=O)=O)ccc3[nH]2)cc1

- pIC50 [2]: 8.55
- remaining at 10 min [4]: 5%
- remaining at 10 min [5]: 45%
Structure (SMILES): CC(C)(O)c1ccccc1-c1ccc2[nH]c(CCc3ccc(C(F)(F)F)cc3)nc2c1

- Stability [6]: Unstable
Structure (SMILES): NS(=O)(=O)c1ccccc1-c1ccc2[nH]c(/C=C/c3ccc(OC(F)(F)F)cc3)nc2c1

- inhibition [1]: 6%
Structure (SMILES): CC(C)(C)c1ccc(Cc2nc3cc(-c4ccccc4O)ccc3[nH]2)cc1

- pIC50 [2]: 7.70
Structure (SMILES): NS(=O)(=O)c1ccccc1-c1ccc2[nH]c(C#Cc3ccc(C(F)(F)F)cc3)nc2c1

- inhibition [1]: 63%
Structure (SMILES): CS(=O)(=O)Nc1ccccc1-c1ccc2[nH]c(/C=C/c3ccc(OCC(F)(F)C(F)(F)F)cc3)nc2c1

- pIC50 [2]: 8.55
- Stability [6]: Stable
- Stability [8]: Stable
- bioavailability [9]: 13%
Structure (SMILES): CC(C)(O)c1ccccc1-c1ccc2[nH]c(C#Cc3ccccc3)nc2c1
- Activity [7]: 41%
- Activity [10]: 71%

Structure (SMILES): NS(=O)(=O)c1ccccc1-c1ccc2[nH]c(/C=C/c3ccc(C(F)(F)F)cc3)nc2c1
- ED50 [11]: 2.6 mg/kg
- ED80 [11]: 10.3 mg/kg
- Activity [12]: 62788 ng/mL
- Activity [13]: 1757 ng/mL

Structure (SMILES): Cc1ccc(-c2cc(C(F)(F)F)nn2-c2ccc(S(N)(=O)=O)cc2)cc1
- Activity [14]: Active

- pIC50 [2]: 8.35
- Stability [6]: Stable
- Stability [8]: Stable
Structure (SMILES): CC(C)(O)c1ccccc1-c1ccc2[nH]c(C#Cc3ccc(C(F)(F)F)cc3)nc2c1

- pIC50 [2]: 8.00
- half-life [15]: 4 h
- remaining at 10 min [4]: 50%
- remaining at 10 min [5]: 85%
- bioavailability [9]: 65%
- clearance [17]: 13 mL/min/kg
Structure (SMILES): CS(=O)(=O)Nc1ccccc1-c1ccc2[nH]c(/C=C/c3ccc(C(F)(F)F)cc3)nc2c1
- Activity [16]: Dose-dependent effect
- ED50 ([16]; Rattus norvegicus, Sprague-Dawley, po, 1 h): 4.3 mg/kg

- Stability [6]: Unstable
- Stability [8]: Unstable
Structure (SMILES): NS(=O)(=O)c1ccccc1-c1ccc2[nH]c(CCc3ccc(C(F)(F)F)cc3)nc2c1

- Drug metabolism [18]: metabolite_detected
Structure (SMILES): CC(=O)c1ccccc1-c1ccc2[nH]c(/C=C/c3ccc(C(F)(F)F)cc3)nc2c1

- inhibition [1]: 48%
Structure (SMILES): CS(=O)(=O)Nc1ccccc1-c1ccc2[nH]c(/C=C/c3cccc(C(F)(F)F)c3)nc2c1

- pIC50 [2]: 8.24
- Stability [6]: Stable
- Stability [8]: Stable
Structure (SMILES): CC(C)(O)c1ccccc1-c1ccc2[nH]c(/C=C/c3ccc(Cl)cc3)nc2c1
- Activity [3]: inactive

- pIC50 [2]: 7.77
- Stability [6]: Stable
Structure (SMILES): CS(=O)(=O)Nc1ccccc1-c1ccc2[nH]c(/C=C/c3ccc(OC(F)(F)F)cc3)nc2c1
- Activity [19]: inactive

- pIC50 [2]: 8.31
Structure (SMILES): CC(C)(O)c1ccccc1-c1ccc2[nH]c(/C=C/c3cccc(C(F)(F)F)c3)nc2c1
- Activity [16]: 58%

- Stability [6]: Unstable
Structure (SMILES): NS(=O)(=O)c1ccccc1-c1ccc2[nH]c(/C=C/c3cccc(OC(F)(F)F)c3)nc2c1

- pIC50 [2]: 8.04
Structure (SMILES): CC(C)c1ccc(/C=C/c2nc3cc(-c4ccccc4NS(C)(=O)=O)ccc3[nH]2)cc1

- inhibition [1]: 44%
Structure (SMILES): CS(=O)(=O)Nc1ccccc1-c1ccc2[nH]c(/C=C/c3ccccc3C(F)(F)F)nc2c1

- Drug metabolism [20]: metabolite_detected
- remaining at 10 min [4]: 89%
- remaining at 10 min [5]: 97%
- bioavailability [9]: 39%
Structure (SMILES): CC(O)c1ccccc1-c1ccc2[nH]c(/C=C/c3ccc(C(F)(F)F)cc3)nc2c1 (stereo not given)

- inhibition [1]: 10%
Structure (SMILES): CC(C)(C)c1ccc(/C=C/c2nc3cc(-c4ccc(C(N)=O)cc4)ccc3[nH]2)cc1

- inhibition [1]: 12%
Structure (SMILES): CC(C)(C)c1ccc(/C=C/c2nc3cc(-c4cccc(C(N)=O)c4)ccc3[nH]2)cc1

- pIC50 [2]: 7.40
Structure (SMILES): CC(C)(C)c1ccc(/C=C/c2nc3cc(-c4ccccc4C(N)=O)ccc3[nH]2)cc1

- pIC50 [2]: 7.60
- remaining at 10 min [4]: 43%
- remaining at 10 min [5]: 12%
Structure (SMILES): CC(=O)c1ccccc1-c1ccc2[nH]c(/C=C/c3ccc(C(C)(C)C)cc3)nc2c1

- pIC50 [2]: 8.23
- Stability [6]: Stable
- Stability [8]: Stable
Structure (SMILES): CC(C)(O)c1ccccc1-c1ccc2[nH]c(/C=C/c3ccc(OC(F)(F)F)cc3)nc2c1
- Activity [3]: inactive
